Experimental findings from ChEMBL document CHEMBL1127523, “Design and synthesis of side-chain conformationally restricted phenylalanines and their use for structure-activity studies on tachykinin NK-1 receptor” (J Med Chem, 1994) are described below.

Each structure is given as a SMILES string. Some results are limits rather than exact numbers.

In one experiment the target is Substance-P receptor (Rattus norvegicus, UniProt P14600). In words: Concentration required to inhibit the specific binding of [125I]BH-SP to Neurokinin-1 (NK-1) receptor in rat brain synaptosomes. Format: subcellular.
The next experiment deals with T1, Neuromedin-K receptor (Rattus norvegicus, UniProt P16177).
T1 sequence (P16177 whole entry): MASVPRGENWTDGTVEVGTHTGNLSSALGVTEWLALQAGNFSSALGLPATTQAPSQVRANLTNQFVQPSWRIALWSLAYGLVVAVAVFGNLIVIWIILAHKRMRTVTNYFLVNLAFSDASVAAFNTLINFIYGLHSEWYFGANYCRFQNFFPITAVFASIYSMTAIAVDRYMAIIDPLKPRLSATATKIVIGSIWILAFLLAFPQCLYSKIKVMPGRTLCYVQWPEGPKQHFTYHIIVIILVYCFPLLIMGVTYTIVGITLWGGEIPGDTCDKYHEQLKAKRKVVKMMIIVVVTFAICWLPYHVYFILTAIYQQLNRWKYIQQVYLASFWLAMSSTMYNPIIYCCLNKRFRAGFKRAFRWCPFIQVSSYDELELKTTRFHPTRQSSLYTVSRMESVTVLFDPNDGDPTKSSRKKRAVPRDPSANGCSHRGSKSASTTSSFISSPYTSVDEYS
In words: Concentration required to inhibit the specific binding of [125I]BH-ELE to Neurokinin-3 (NK-3) receptor in rat brain synaptosomes. It counts as subcellular. The method, boiled down:
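Rat brain synaptosomes in Krebs-Ringer phosphate buffer with BSA, bacitracin and glucose. Incubated 15 min at 20 °C with 40 pM [125I]BHELE and increasing peptide concentrations, gamma counted. Triplicates, two to eight independent experiments; nonspecific binding defined with eledoisin 10⁻⁶ M. IC50 estimated from Hill plots of titration curves.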

A further experiment deals with T2, Substance-K receptor (Rattus norvegicus, UniProt P16610).
T2 sequence (P16610 whole entry): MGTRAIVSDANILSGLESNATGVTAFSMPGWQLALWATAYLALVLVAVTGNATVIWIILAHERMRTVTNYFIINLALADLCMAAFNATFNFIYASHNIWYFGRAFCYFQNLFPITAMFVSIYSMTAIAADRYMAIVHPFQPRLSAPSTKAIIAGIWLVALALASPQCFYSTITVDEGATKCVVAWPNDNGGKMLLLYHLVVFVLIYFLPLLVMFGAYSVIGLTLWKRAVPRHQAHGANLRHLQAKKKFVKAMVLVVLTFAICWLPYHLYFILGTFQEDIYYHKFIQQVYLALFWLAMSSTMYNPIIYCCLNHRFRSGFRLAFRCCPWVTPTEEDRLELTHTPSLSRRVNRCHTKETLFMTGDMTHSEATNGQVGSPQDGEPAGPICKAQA
The experiment can be described thus: Concentration required to inhibit the specific binding of [3H]NKA to Neurokinin-2 (NK-2) receptor in rat duodenum membranes.

The species named for another experiment is Cavia porcellus. The experiment can be described thus: Effective concentration required for its inhibition of nonspecific binding to guinea pig ileal membranes. Format: functional.

Substance-P receptor, sequence (P14600 whole entry): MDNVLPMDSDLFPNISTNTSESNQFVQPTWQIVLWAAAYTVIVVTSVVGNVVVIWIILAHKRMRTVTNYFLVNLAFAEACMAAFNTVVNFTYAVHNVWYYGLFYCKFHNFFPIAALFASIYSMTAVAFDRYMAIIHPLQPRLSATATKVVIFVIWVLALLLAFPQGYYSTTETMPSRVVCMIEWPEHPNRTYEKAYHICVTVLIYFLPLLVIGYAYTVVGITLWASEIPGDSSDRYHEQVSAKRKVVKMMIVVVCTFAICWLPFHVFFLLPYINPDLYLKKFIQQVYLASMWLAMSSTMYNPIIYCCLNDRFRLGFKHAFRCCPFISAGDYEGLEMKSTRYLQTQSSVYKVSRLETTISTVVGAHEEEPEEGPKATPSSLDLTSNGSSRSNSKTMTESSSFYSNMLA

Turning to `CSCC[C@H](NC(=O)[C@H](CC(C)C)NC(=O)CNC(=O)[C@@H](NC(=O)[C@H](Cc1ccccc1)NC(=O)[C@H](CCC(N)=O)NC(=O)[C@H](CCC(N)=O)NC(=O)[C@@H]1CCCN1C(=O)[C@H](CCCCN)NC(=O)[C@@H]1CCCN1C(=O)[C@@H](N)CCCNC(=N)N)[C@H]1CCc2cc3ccccc3cc21)C(N)=O`, the IC50 on Substance-P receptor came out at 0.6 nM; on Neuromedin-K receptor, 110 nM; on Substance-K receptor it was 29 nM.

`CSCC[C@H](NC(=O)[C@H](CC(C)C)NC(=O)CNC(=O)[C@@H](NC(=O)[C@H](Cc1ccccc1)NC(=O)[C@H](CCC(N)=O)NC(=O)[C@H](CCC(N)=O)NC(=O)[C@@H]1CCCN1C(=O)[C@H](CCCCN)NC(=O)[C@@H]1CCCN1C(=O)[C@@H](N)CCCN=C(N)N)C(C)(C)C)C(N)=O` registered a concentration giving a half-maximal response (EC50) in the experiment listed under Cavia porcellus of 2.5 nM. Besides, the figures for the IC50 at Substance-P receptor, on Neuromedin-K receptor and at Substance-K receptor were 2.6 nM, 65 nM and 9 nM, respectively.

Consider `CSCC[C@H](NC(=O)[C@H](CC(C)C)NC(=O)[C@@H]1CCCN1C(=O)[C@H](Cc1ccccc1)NC(=O)[C@H](Cc1ccccc1)NC(=O)[C@H](CCC(N)=O)NC(=O)[C@H](CCC(N)=O)NC(=O)[C@@H]1CCCN1C(=O)[C@H](CCCCN)NC(=O)[C@@H]1CCCN1C(=O)[C@@H](N)CCCN=C(N)N)C(N)=O`, for which, in the experiment filed under Cavia porcellus, the midpoint of the response, the EC50, lay at 2 nM. The IC50 on Substance-P receptor was 2.9 nM; on Neuromedin-K receptor, above 10000 nM; at Substance-K receptor, above 10000 nM.

In turn, `CSCC[C@H](NC(=O)[C@H](CC(C)C)NC(=O)CNC(=O)[C@@H](NC(=O)[C@H](Cc1ccccc1)NC(=O)[C@H](CCC(N)=O)NC(=O)[C@H](CCC(N)=O)NC(=O)[C@@H]1CCCN1C(=O)[C@H](CCCCN)NC(=O)[C@@H]1CCCN1C(=O)[C@@H](N)CCCN=C(N)N)C(C)(C)SC)C(N)=O` yielded an EC50 in the experiment filed under Cavia porcellus of 1.7 nM.

Regarding `CSCC[C@H](NC(=O)[C@H](CC(C)C)NC(=O)CNC(=O)[C@H](Cc1ccccc1)NC(=O)[C@@H]1Cc2ccccc2CN1C(=O)[C@H](CCC(N)=O)NC(=O)[C@H](CCC(N)=O)NC(=O)[C@@H]1CCCN1C(=O)[C@H](CCCCN)NC(=O)[C@@H]1CCCN1C(=O)[C@@H](N)CCCN=C(N)N)C(N)=O`, the IC50 on Substance-P receptor is 2400 nM; at Neuromedin-K receptor it was 1900 nM; on Substance-K receptor, 520 nM.

Turning to `CSCC[C@H](NC(=O)[C@H](CC(C)C)NC(=O)CNC(=O)[C@@H](NC(=O)[C@H](Cc1ccccc1)NC(=O)[C@H](CCC(N)=O)NC(=O)[C@H](CCC(N)=O)NC(=O)[C@@H]1CCCN1C(=O)[C@H](CCCCN)NC(=O)[C@@H]1CCCN1C(=O)[C@@H](N)CCCN=C(N)N)C1c2ccccc2-c2ccccc21)C(N)=O`, the half-maximal effective concentration (EC50) in the experiment filed under Cavia porcellus came out at 5.7 nM.

In the experiment filed under Cavia porcellus, `CSCC[C@H](NC(=O)[C@H](CC(C)C)NC(=O)CNC(=O)[C@H](Cc1ccccc1)NC(=O)/C(=C/c1ccccc1)NC(=O)[C@H](CCC(N)=O)NC(=O)[C@H](CCC(N)=O)NC(=O)[C@@H]1CCCN1C(=O)[C@H](CCCCN)NC(=O)[C@@H]1CCCN1C(=O)[C@@H](N)CCCN=C(N)N)C(N)=O` yielded an EC50 of 3100 nM. Further, the half-inhibitory concentration (IC50) at Neuromedin-K receptor was above 10000 nM; at Substance-K receptor it was 4900 nM.

`CSCC[C@H](NC(=O)[C@H](CC(C)C)NC(=O)CNC(=O)[C@H](Cc1ccccc1)NC(=O)[C@H](Cc1ccccc1)NC(=O)[C@H](CCC(N)=O)NC(=O)[C@H](CCC(N)=O)NC(=O)[C@@H]1CCCN1C(=O)[C@H](CCCCN)NC(=O)[C@@H]1CCCN1C(=O)[C@@H](N)CCCN=C(N)N)C(N)=O` [SUBSTANCE P] gave an IC50 on Neuromedin-K receptor of 130 nM.

With `CSCC[C@H](NC(=O)[C@H](CC(C)C)NC(=O)CNC(=O)[C@@H](NC(=O)[C@H](Cc1ccccc1)NC(=O)[C@H](CCC(N)=O)NC(=O)[C@H](CCC(N)=O)NC(=O)[C@@H]1CCCN1C(=O)[C@H](CCCCN)NC(=O)[C@@H]1CCCN1C(=O)[C@@H](N)CCCNC(=N)N)C1c2ccccc2-c2ccccc21)C(N)=O`, the figures for the IC50 on Substance-P receptor, on Neuromedin-K receptor and on Substance-K receptor were 2.5 nM, 91 nM and 41 nM, respectively.

In the case of `CSCC[C@H](NC(=O)[C@H](CC(C)C)NC(=O)CNC(=O)[C@@H](NC(=O)[C@H](Cc1ccccc1)NC(=O)[C@H](CCC(N)=O)NC(=O)[C@H](CCC(N)=O)NC(=O)[C@@H]1CCCN1C(=O)[C@H](CCCCN)NC(=O)[C@@H]1CCCN1C(=O)[C@@H](N)CCCNC(=N)N)C(c1ccccc1)c1ccccc1)C(N)=O`, the 50% inhibitory concentration (IC50) on Substance-P receptor stood at 500 nM; on Neuromedin-K receptor it was 2200 nM; at Substance-K receptor it was 670 nM.

With `CSCC[C@H](NC(=O)[C@H](CC(C)C)NC(=O)CNC(=O)[C@H](CCSC)NC(=O)[C@H](Cc1ccccc1)NC(=O)[C@H](CCC(N)=O)NC(=O)[C@H](CCC(N)=O)NC(=O)[C@@H]1CCCN1C(=O)[C@H](CCCCN)NC(=O)[C@@H]1CCCN1C(=O)[C@@H](N)CCCNC(=N)N)C(N)=O`, the IC50 on Substance-P receptor amounted to 18 nM; on Neuromedin-K receptor, 1200 nM.

Compound `CSCC[C@H](NC(=O)[C@H](CC(C)C)NC(=O)CNC(=O)[C@H](Cc1ccccc1)NC(=O)[C@@H](NC(=O)[C@H](CCC(N)=O)NC(=O)[C@H](CCC(N)=O)NC(=O)[C@@H]1CCCN1C(=O)[C@H](CCCCN)NC(=O)[C@@H]1CCCN1C(=O)[C@@H](N)CCCN=C(N)N)C(c1ccccc1)c1ccccc1)C(N)=O` gave a concentration for a half-maximal effect (EC50) in the experiment filed under Cavia porcellus of 226 nM.

Consider `CSCC[C@H](NC(=O)[C@H](CC(C)C)NC(=O)CNC(=O)[C@H](Cc1ccccc1)NC(=O)[C@H](CCSC)NC(=O)[C@H](CCC(N)=O)NC(=O)[C@H](CCC(N)=O)NC(=O)[C@@H]1CCCN1C(=O)[C@H](CCCCN)NC(=O)[C@@H]1CCCN1C(=O)[C@@H](N)CCCNC(=N)N)C(N)=O`, for which the IC50 worked out at 2700 nM on Substance-P receptor and 7400 nM on Neuromedin-K receptor.

Consider `CSCC[C@H](NC(=O)[C@H](CC(C)C)NC(=O)CNC(=O)[C@@H]1Cc2ccccc2CN1C(=O)[C@H](Cc1ccccc1)NC(=O)[C@H](CCC(N)=O)NC(=O)[C@H](CCC(N)=O)NC(=O)[C@@H]1CCCN1C(=O)[C@H](CCCCN)NC(=O)[C@@H]1CCCN1C(=O)[C@@H](N)CCCN=C(N)N)C(N)=O`, for which the IC50 at Substance-P receptor worked out at 1200 nM; at Neuromedin-K receptor, 20000 nM; at Substance-K receptor it was 18000 nM.

With `CSCC[C@H](NC(=O)[C@H](CC(C)C)NC(=O)CNC(=O)[C@H](Cc1ccccc1)NC(=O)[C@@H](NC(=O)[C@H](CCC(N)=O)NC(=O)[C@H](CCC(N)=O)NC(=O)[C@@H]1CCCN1C(=O)[C@H](CCCCN)NC(=O)[C@@H]1CCCN1C(=O)[C@@H](N)CCCNC(=N)N)C(c1ccccc1)c1ccccc1)C(N)=O`, the IC50 was determined as 1300 nM at Substance-P receptor, 17000 nM on Neuromedin-K receptor and 3600 nM on Substance-K receptor.

With `CSCC[C@H](NC(=O)[C@H](CC(C)C)NC(=O)CNC(=O)[C@@H](NC(=O)[C@H](Cc1ccccc1)NC(=O)[C@H](CCC(N)=O)NC(=O)[C@H](CCC(N)=O)NC(=O)[C@@H]1CCCN1C(=O)[C@H](CCCCN)NC(=O)[C@@H]1CCCN1C(=O)[C@@H](N)CCCNC(=N)N)C(C)(C)SC)C(N)=O`, the results for the IC50 at Substance-P receptor, on Neuromedin-K receptor and at Substance-K receptor were 2.4 nM, 170 nM and 68 nM, respectively.

Take `CSCC[C@H](NC(=O)[C@H](CC(C)C)NC(=O)CNC(=O)[C@H](Cc1ccccc1)NC(=O)/C(=C\c1ccccc1)NC(=O)[C@H](CCC(N)=O)NC(=O)[C@H](CCC(N)=O)NC(=O)[C@@H]1CCCN1C(=O)[C@H](CCCCN)NC(=O)[C@@H]1CCCN1C(=O)[C@@H](N)CCCN=C(N)N)C(N)=O`: it took 8.4 nM to reach a half-maximal effect in the experiment filed under Cavia porcellus (EC50). The IC50 on Neuromedin-K receptor was 11700 nM; at Substance-K receptor, 950 nM.

By IC50 is commonly meant the midpoint of a concentration-inhibition curve. Lower therefore signals greater potency in that assay. Broadly, the EC50 is the midpoint of the concentration-response curve. Lower therefore signals higher potency in that assay.
